# Laboratory results from paper PMC3115457 (Cellular signalling, 2011).
# Ends that are not written are not given here. Peptide text beside a SMILES is read from it.
# Tests used:
# [1] = target: Gβγ stimulation of Gαs-stimulated AC2 (Homo sapiens, UniProt P59768+P62873); assay: Adenylyl cyclase activity assay, Gβγ stimulation of Gαs-stimulated AC2; format: biochemical, Rat; details: for Gαs/Gβγ stimulation % Max Inhibition: Gβγ stimulation of Gαs-stimulated AC2, cAMP level at 300 μM peptide, peptides 46 nM to 300 μM
# Gβγ stimulation of Gαs-stimulated AC2, sequence (P62873 2-340 limits assumed): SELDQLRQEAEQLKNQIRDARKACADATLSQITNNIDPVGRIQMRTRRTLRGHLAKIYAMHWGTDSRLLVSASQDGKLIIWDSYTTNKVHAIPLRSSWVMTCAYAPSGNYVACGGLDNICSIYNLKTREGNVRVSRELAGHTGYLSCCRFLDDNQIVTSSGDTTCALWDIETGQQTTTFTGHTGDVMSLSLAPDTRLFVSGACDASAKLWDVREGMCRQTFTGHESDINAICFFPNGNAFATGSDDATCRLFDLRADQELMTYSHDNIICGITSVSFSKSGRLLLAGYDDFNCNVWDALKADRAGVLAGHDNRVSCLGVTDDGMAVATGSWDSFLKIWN
# Gβγ stimulation of Gαs-stimulated AC2, sequence (P59768 2-68 limits assumed): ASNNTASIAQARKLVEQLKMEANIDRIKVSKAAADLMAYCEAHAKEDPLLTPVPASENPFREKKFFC
# Summary of the method: (§1)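 AC2 came from membranes of Hi5 insect cells infected with recombinant AC2 baculovirus. Stimulants were constitutively active Gαs (Q227L) and Gβγ (Gβ1/His-Gγ2) purified from Hi5 cells. Peptides were tested from 46 nM to 300 μM, pre-incubated with membranes or G proteins, and run alongside control conditions. cAMP was measured radiometrically ([α-32P]ATP→[32P]cAMP) or by Lance kit. Duplicates were used, each repeated ≥2 times. IC50 came from non-linear regression.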
# Gαs-stimulated AC2 = Gαs-stimulated AC2 (Rattus norvegicus, UniProt P26769); assay: Adenylyl cyclase activity assay, Gαs stimulation of AC2; format: biochemical
# Gαs-stimulated AC2, sequence (P26769 whole entry): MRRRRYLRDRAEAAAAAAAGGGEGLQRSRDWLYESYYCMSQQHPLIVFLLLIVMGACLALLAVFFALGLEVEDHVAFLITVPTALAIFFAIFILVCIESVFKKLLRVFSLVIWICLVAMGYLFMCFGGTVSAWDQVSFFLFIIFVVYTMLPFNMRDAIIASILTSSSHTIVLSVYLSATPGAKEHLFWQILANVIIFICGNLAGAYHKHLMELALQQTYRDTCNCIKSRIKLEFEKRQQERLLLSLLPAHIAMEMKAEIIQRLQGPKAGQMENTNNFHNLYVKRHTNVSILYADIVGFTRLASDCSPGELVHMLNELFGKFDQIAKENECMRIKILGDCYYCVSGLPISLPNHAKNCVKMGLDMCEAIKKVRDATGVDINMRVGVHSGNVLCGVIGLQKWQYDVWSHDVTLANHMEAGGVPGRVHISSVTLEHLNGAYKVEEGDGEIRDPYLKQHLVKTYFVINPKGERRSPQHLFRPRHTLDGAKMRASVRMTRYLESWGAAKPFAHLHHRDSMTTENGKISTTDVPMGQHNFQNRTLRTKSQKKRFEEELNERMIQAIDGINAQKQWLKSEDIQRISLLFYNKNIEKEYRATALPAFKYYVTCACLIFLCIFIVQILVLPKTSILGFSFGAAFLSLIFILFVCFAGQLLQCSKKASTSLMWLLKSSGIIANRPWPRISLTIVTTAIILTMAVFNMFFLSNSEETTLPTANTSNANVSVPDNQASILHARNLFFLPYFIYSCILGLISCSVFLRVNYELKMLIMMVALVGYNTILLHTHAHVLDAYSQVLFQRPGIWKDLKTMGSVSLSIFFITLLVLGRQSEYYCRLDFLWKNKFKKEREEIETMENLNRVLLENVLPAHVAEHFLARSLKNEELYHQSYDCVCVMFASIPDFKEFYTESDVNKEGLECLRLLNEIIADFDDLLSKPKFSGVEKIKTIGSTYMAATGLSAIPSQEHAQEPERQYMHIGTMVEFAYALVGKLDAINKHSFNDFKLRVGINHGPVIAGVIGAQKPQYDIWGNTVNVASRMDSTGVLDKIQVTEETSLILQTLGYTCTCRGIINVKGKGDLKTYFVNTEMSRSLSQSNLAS
# Summary of the method: as §1
# Gβγ = Gβγ (Homo sapiens, UniProt P59768+P62873); format: binding
# Gβγ, sequence (P62873 2-340 limits assumed): as the sequence (P62873 2-340 limits assumed) above
# Gβγ, sequence (P59768 2-68 limits assumed): as the sequence (P59768 2-68 limits assumed) above
# Summary of the method: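 Biotinylated test peptides were captured on a streptavidin chip (Biacore 2000). Gβγ in 25 mM HEPES pH 8.0 was flowed over at 12.5, 25, 50, 100 and 200 nM at 20 μL/min. KD was obtained by fitting the sensorgrams in Biaevaluation, and residual plots were used to judge the fit.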
# AC2 = AC2 (Rattus norvegicus, UniProt P26769); assay: Adenylyl cyclase activity assay, basal AC2 activity in Hi5 membranes; format: biochemical
# AC2, sequence (P26769 whole entry): as the sequence (P26769 whole entry) above
# Summary of the method: as §1
IC50 [1],Gαs/Gβγ stimulation % Max Inhibition ([1]; listed as C1a region),IC50 (Gαs-stimulated AC2),Kd (Gβγ),IC50 (AC2),Gαs/Gβγ stimulation % Max Inhibition [1],Gαs/Gβγ stimulation % Max Inhibition ([1]; listed as C1b 578-602),"Binding to Gβγ (in words) (Gβγ; Biacore SPR, immobilized biotinylated peptide, Gβγ 12.5-200 nM)",Molecule
12.2 µM,,36.7 µM,,16.7 µM,11.5%,,,ERMIQAIDGINAQKQWLKSEDIQR [AC2 C1b (554-577)]
2.2 µM,,2.5 µM,0.102 ± 0.014 µM,38.5 µM,113.1%,> 100%,,ISLLFYNKVLEKEYRATALPAFKYY [AC2 C1b (578-602)]
,,,,,,,did not interact with Gβγ,MTTENGKISTTDVPMGQHNFQNRTLR-OH [AC2 C1b (515-541)]
,,,0.0139 ± 0.0088 µM,,,,,"QEHAQEPERQYMHIGTMVEFAYALVGK [QEHA C2 (956-982), reference compound]"

# The remaining lines, values behind:
Molecule,IC50 [1],Gαs/Gβγ stimulation % Max Inhibition ([1]; listed as C1a region),IC50 (Gαs-stimulated AC2),Kd (Gβγ),IC50 (AC2),Gαs/Gβγ stimulation % Max Inhibition [1],Gαs/Gβγ stimulation % Max Inhibition ([1]; listed as C1b 578-602),"Binding to Gβγ (in words) (Gβγ; Biacore SPR, immobilized biotinylated peptide, Gβγ 12.5-200 nM)"
CC[C@H](C)[C@H](NC(=O)[C@@H]1CCCN1C(=O)[C@H](CC(C)C)NC(=O)CNC(=O)[C@H](CO)NC(=O)[C@@H](NC(=O)[C@H](CS)NC(=O)[C@H](Cc1ccc(O)cc1)NC(=O)[C@H](Cc1ccc(O)cc1)NC(=O)[C@@H](N)CS)C(C)C)C(=O)N[C@@H](CO)C(=O)N[C@@H](CC(C)C)C(=O)N1CCC[C@H]1C(=O)N[C@@H](CC(N)=O)C(=O)N[C@@H](Cc1c[nH]cn1)C(=O)N[C@@H](C)C(=O)N[C@@H](CCCCN)C(=O)N[C@@H](CC(N)=O)C(=O)N[C@@H](CS)C(=O)N[C@H](C(=O)N[C@@H](CCCCN)C(=O)N[C@@H](CCSC)C(=O)O)C(C)C [AC2 C1a (339-360)] (H-CYYCVSGLPISLPNHAKNCVKM-OH),5.6 µM,88%,82.3 µM,0.0405 ± 0.0063 µM,7.7 µM,,,
"MTRYLESWGAAKPFAHL [AC2 C1b (493-509), reference compound]",,,,0.0027 ± 0.0013 µM,,,,
RYLESWGAAKPFAHLHHRDS [AC2 C1b (495-514)],13.9 µM,,32.9 µM,0.0047 ± 0.0017 µM,> 100 µM,67.0%,,
